In ChEMBL document CHEMBL1125626, “Synthesis and structure-activity relationship of new cephalosporins with amino heterocycles at C-7. Dependence of the antibacterial spectrum and beta-lactamase stability on the pKa of the C-7 heterocycle” (1991):
Values after ≈ are worked out from the molar mass of the structure shown.

Tests used:
Serratia marcescens = experiment: Minimum inhibitory concentration against Serratia marcescens A16 (inoculum, 10e5 cfu per spot); type: functional
Summary of the method: (§1)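 MIC in µg/mL, determined in Jewell and Permain growth medium with spot inoculation at 10^5 cfu per spot.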

Proteus mirabilis [1] = experiment: Minimum inhibitory concentration against Proteus mirabilis A18 (inoculum, 10e5 cfu per spot); type: functional; summary of the method: as §1
Staphylococcus aureus [2] = experiment: Minimum inhibitory concentration against Staphylococcus aureus A5(inoculum, 10e5 cfu per spot); type: functional; conditions: in the assay text read “10e2 cfu per spot” for “10e5 cfu per spot”
Enterobacter cloacae [3] = experiment: Minimum inhibitory concentration against Enterobacter cloacae A13(inoculum, 10e5 cfu per spot); type: functional; conditions: in the assay text read “10e2 cfu per spot” for “10e5 cfu per spot”
Pseudomonas aeruginosa = experiment: Minimum inhibitory concentration against Pseudomonas aeruginosa A21 (inoculum, 10e5 cfu per spot); type: functional; summary of the method: as §1
Escherichia coli [4] = experiment: Minimum inhibitory concentration against Escherichia coli A8 (inoculum, 10e5 cfu per spot); type: functional; summary of the method: as §1
Staphylococcus aureus [5] = experiment: Minimum inhibitory concentration against Staphylococcus aureus A6 (inoculum, 10e5 cfu per spot); type: functional; summary of the method: as §1
Streptococcus pyogenes = experiment: Minimum inhibitory concentration against Streptococcus pyogenes (inoculum, 10e5 cfu per spot) A1; type: functional; summary of the method: as §1
Enterobacter cloacae [6] = experiment: Minimum inhibitory concentration against Enterobacter cloacae A13 (inoculum, 10e5 cfu per spot); type: functional; summary of the method: as §1
Proteus vulgaris = experiment: Minimum inhibitory concentration against Proteus vulgaris Pv9 (inoculum, 10e5 cfu per spot)
Klebsiella aerogenes [7] = experiment: Minimum inhibitory concentration against Klebsiella aerogenes X5L (inoculum, 10e4 cfu per spot); type: functional
Summary of the method: (§2)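 MIC in µg/mL, determined in Jewell and Permain growth medium with spot inoculation at 10^4 cfu per spot. P99 is described as a constitutive type I lactamase producer.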

Enterobacter cloacae [8] = experiment: Minimum inhibitory concentration against Enterobacter cloacae P99 (inoculum, 10e4 cfu per spot)(type I lactamase producer); type: functional; summary of the method: as §2
Enterobacter cloacae [9] = experiment: Minimum inhibitory concentration against Enterobacter cloacae P99 (inoculum, 10e4 cfu per spot); type: functional; summary of the method: as §2
Klebsiella pneumoniae = experiment: Minimum inhibitory concentration against Klebsiella pneumoniae A24 (inoculum, 10e5 cfu per spot); type: functional; summary of the method: as §1
Escherichia coli [10] = experiment: Minimum inhibitory concentration against Escherichia coli TEM X3 (inoculum, 10e4 cfu per spot)(TEM I type lactamase producer)
Klebsiella aerogenes [11] = experiment: Minimum inhibitory concentration against Klebsiella aerogenes X6 (inoculum, 10e4 cfu per spot); type: functional; summary of the method: as §2
Escherichia coli [12] = experiment: Minimum inhibitory concentration against Escherichia coli X4 (inoculum, 10e4 cfu per spot)
Escherichia coli [13] = experiment: Minimum inhibitory concentration against Escherichia coli DC2 (inoculum, 10e4 cfu per spot); type: functional; summary of the method: as §2
Staphylococcus aureus [14] = experiment: Minimum inhibitory concentration against Staphylococcus aureus A4 (inoculum, 10e5 cfu per spot); type: functional; summary of the method: as §1
Escherichia coli [15] = experiment: Minimum inhibitory concentration against Escherichia coli DCO (inoculum, 10e4 cfu per spot); type: functional; summary of the method: as §2
Proteus mirabilis [16] = experiment: Minimum inhibitory concentration against Proteus mirabilis A18(inoculum, 10e5 cfu per spot); type: functional; summary of the method: as §1
Enterobacter cloacae [17] = experiment: Minimum inhibitory concentration against Enterobacter cloacae A13(inoculum, 10e2 cfu per spot)

Compound	MIC (Serratia marcescens) [µg/mL]	MIC (Proteus mirabilis [1]) [µg/mL]	MIC (Pseudomonas aeruginosa) [µg/mL]	MIC (Escherichia coli [4]) [µg/mL]	MIC (Staphylococcus aureus [5]) [µg/mL]	MIC (Streptococcus pyogenes) [µg/mL]	MIC (Enterobacter cloacae [6]) [µg/mL]	MIC (Proteus vulgaris) [µg/mL]	MIC (Klebsiella aerogenes [7]) [µg/mL]	MIC (Enterobacter cloacae [8]) [µg/mL]	MIC (Enterobacter cloacae [9]) [µg/mL]	MIC (Klebsiella pneumoniae) [µg/mL]	MIC (Escherichia coli [10]) [µg/mL]	MIC (Klebsiella aerogenes [11]) [µg/mL]	MIC (Escherichia coli [12]) [µg/mL]	MIC (Escherichia coli [13]) [µg/mL]	MIC (Staphylococcus aureus [14]) [µg/mL]	MIC (Escherichia coli [15]) [µg/mL]	also measured
CC(=O)OCC1=C(C(=O)OC(c2ccccc2)c2ccccc2)N2C(=O)[C@@H](Nc3nc4ccccc4s3)C2SC1 (stereo partly specified)	1000 (≈ 1750 µM)	200 (≈ 350 µM)	> 1000	200 (≈ 350 µM)	0.5 (≈ 0.875 µM)	1 (≈ 1.75 µM)													MIC (Staphylococcus aureus [2]): 0.5 µg/mL (≈ 0.875 µM); MIC (Enterobacter cloacae [3]): 200 µg/mL (≈ 350 µM)
CC(=O)OCC1=C(C(=O)OC(C)(C)C)N2C(=O)[C@@H](Nc3nc4ccc[nH]c-4n3)C2SC1 (stereo partly specified)	> 256	32 (≈ 71.8 µM)	> 256	2 (≈ 4.49 µM)	2 (≈ 4.49 µM)	4 (≈ 8.98 µM)	256 (≈ 575 µM)	> 256	256 (≈ 575 µM)	> 256	1 (≈ 2.24 µM)	2 (≈ 4.49 µM)	4 (≈ 8.98 µM)	1 (≈ 2.24 µM)	0.5 (≈ 1.12 µM)	0.5 (≈ 1.12 µM)	64 (≈ 144 µM)	0.5 (≈ 1.12 µM)	
CC1=C(C(=O)OC(c2ccccc2)c2ccccc2)N2C(=O)[C@@H](Nc3nc4ccccc4o3)C2SC1 (stereo partly specified)	> 1000	1000 (≈ 2010 µM)	> 1000	> 1000	8 (≈ 16.1 µM)	200 (≈ 402 µM)													MIC (Staphylococcus aureus [2]): 8 µg/mL (≈ 16.1 µM); MIC (Enterobacter cloacae [17]): 1000 µg/mL (≈ 2010 µM)
CO/N=C(\C(=O)N[C@@H]1C(=O)N2C(C(=O)O)=C(COC(C)=O)CS[C@H]12)c1csc(N)n1 [CEFOTAXIME]	0.25 (≈ 0.549 µM)	0.06 (≈ 0.132 µM)	128 (≈ 281 µM)	0.25 (≈ 0.549 µM)	4 (≈ 8.78 µM)	0.03 (≈ 0.0659 µM)	256 (≈ 562 µM)	0.5 (≈ 1.1 µM)	4 (≈ 8.78 µM)	32 (≈ 70.3 µM)	0.03 (≈ 0.0659 µM)	0.06 (≈ 0.132 µM)	0.06 (≈ 0.132 µM)	0.06 (≈ 0.132 µM)	0.06 (≈ 0.132 µM)	0.002 (≈ 0.00439 µM)	32 (≈ 70.3 µM)	0.03 (≈ 0.0659 µM)	

More lines, in order of falling MIC (Serratia marcescens), values ahead:

MIC (Serratia marcescens) [µg/mL]	MIC (Proteus mirabilis [1]) [µg/mL]	MIC (Pseudomonas aeruginosa) [µg/mL]	MIC (Escherichia coli [4]) [µg/mL]	MIC (Staphylococcus aureus [5]) [µg/mL]	MIC (Streptococcus pyogenes) [µg/mL]	MIC (Enterobacter cloacae [6]) [µg/mL]	MIC (Proteus vulgaris) [µg/mL]	MIC (Klebsiella aerogenes [7]) [µg/mL]	MIC (Enterobacter cloacae [8]) [µg/mL]	MIC (Enterobacter cloacae [9]) [µg/mL]	MIC (Klebsiella pneumoniae) [µg/mL]	MIC (Escherichia coli [10]) [µg/mL]	MIC (Klebsiella aerogenes [11]) [µg/mL]	MIC (Escherichia coli [12]) [µg/mL]	MIC (Escherichia coli [13]) [µg/mL]	MIC (Staphylococcus aureus [14]) [µg/mL]	MIC (Escherichia coli [15]) [µg/mL]	Compound	also measured
128 (≈ 225 µM)		> 256	2 (≈ 3.52 µM)	2 (≈ 3.52 µM)	1 (≈ 1.76 µM)	256 (≈ 450 µM)	256 (≈ 450 µM)	128 (≈ 225 µM)	256 (≈ 450 µM)	2 (≈ 3.52 µM)	4 (≈ 7.03 µM)	4 (≈ 7.03 µM)	4 (≈ 7.03 µM)	1 (≈ 1.76 µM)	0.06 (≈ 0.106 µM)	16 (≈ 28.1 µM)	1 (≈ 1.76 µM)	CC(=O)OCC1=C(C(=O)OC(c2ccccc2)c2ccccc2)N2C(=O)[C@@H](Nc3nc4cc(C)ccc4[nH]3)C2SC1 (stereo partly specified)	MIC (Proteus mirabilis [16]): 4 µg/mL (≈ 7.03 µM)
128 (≈ 393 µM)	32 (≈ 98.3 µM)	> 256	0.06 (≈ 0.184 µM)	16 (≈ 49.2 µM)	16 (≈ 49.2 µM)	0.25 (≈ 0.768 µM)	64 (≈ 197 µM)	4 (≈ 12.3 µM)	0.06 (≈ 0.184 µM)	0.03 (≈ 0.0922 µM)	0.03 (≈ 0.0922 µM)	1 (≈ 3.07 µM)	0.12 (≈ 0.369 µM)	0.03 (≈ 0.0922 µM)	0.004 (≈ 0.0123 µM)	> 256	0.03 (≈ 0.0922 µM)	CC1(C)S[C@@H]2[C@H](/N=C/N3CCCCCC3)C(=O)N2[C@H]1C(=O)O [AMDINOCILLIN]	
64 (≈ 115 µM)		≥ 128	2 (≈ 3.61 µM)	2 (≈ 3.61 µM)	2 (≈ 3.61 µM)	≥ 128	64 (≈ 115 µM)	≥ 128	≥ 128	2 (≈ 3.61 µM)	1 (≈ 1.8 µM)	2 (≈ 3.61 µM)	2 (≈ 3.61 µM)	0.25 (≈ 0.451 µM)	< 0.03	8 (≈ 14.4 µM)	0.5 (≈ 0.902 µM)	CC(=O)OCC1=C(C(=O)OC(c2ccccc2)c2ccccc2)N2C(=O)[C@@H](Nc3nc4ccccc4[nH]3)C2SC1 (stereo partly specified)	MIC (Proteus mirabilis [16]): 4 µg/mL (≈ 7.21 µM)
